Assay results reported in paper PMC3698492 (Scientific Reports, 2013).

What was measured:
[1] = target: T1, 5-HT1B (Drosophila melanogaster, UniProt P28286); assay: Calcium imaging of receptor expressed in HEK-293T cells; assay type: cell-based
T1 sequence (P28286 1-617): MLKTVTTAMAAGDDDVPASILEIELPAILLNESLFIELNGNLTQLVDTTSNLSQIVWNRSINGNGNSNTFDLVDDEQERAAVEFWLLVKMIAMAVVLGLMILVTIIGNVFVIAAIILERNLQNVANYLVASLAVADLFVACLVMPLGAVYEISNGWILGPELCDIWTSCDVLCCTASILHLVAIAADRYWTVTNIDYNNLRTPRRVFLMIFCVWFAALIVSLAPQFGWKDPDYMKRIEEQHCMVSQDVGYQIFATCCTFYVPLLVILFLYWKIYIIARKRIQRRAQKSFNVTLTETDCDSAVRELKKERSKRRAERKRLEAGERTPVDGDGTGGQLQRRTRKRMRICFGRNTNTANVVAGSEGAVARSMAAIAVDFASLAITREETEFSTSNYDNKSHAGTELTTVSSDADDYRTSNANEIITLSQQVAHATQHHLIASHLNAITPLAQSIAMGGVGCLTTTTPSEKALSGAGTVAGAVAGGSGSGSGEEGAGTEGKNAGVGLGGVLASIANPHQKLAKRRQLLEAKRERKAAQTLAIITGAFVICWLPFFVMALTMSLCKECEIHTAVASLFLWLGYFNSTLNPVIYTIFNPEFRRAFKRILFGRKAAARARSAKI

[2] = target: T2, 5-HT2B (Drosophila melanogaster, UniProt Q8INQ6); assay: as above; assay type: cell-based; conditions: 100 μM metitepine; stated for all 5-HT receptors
T2 sequence (Q8INQ6 1-904): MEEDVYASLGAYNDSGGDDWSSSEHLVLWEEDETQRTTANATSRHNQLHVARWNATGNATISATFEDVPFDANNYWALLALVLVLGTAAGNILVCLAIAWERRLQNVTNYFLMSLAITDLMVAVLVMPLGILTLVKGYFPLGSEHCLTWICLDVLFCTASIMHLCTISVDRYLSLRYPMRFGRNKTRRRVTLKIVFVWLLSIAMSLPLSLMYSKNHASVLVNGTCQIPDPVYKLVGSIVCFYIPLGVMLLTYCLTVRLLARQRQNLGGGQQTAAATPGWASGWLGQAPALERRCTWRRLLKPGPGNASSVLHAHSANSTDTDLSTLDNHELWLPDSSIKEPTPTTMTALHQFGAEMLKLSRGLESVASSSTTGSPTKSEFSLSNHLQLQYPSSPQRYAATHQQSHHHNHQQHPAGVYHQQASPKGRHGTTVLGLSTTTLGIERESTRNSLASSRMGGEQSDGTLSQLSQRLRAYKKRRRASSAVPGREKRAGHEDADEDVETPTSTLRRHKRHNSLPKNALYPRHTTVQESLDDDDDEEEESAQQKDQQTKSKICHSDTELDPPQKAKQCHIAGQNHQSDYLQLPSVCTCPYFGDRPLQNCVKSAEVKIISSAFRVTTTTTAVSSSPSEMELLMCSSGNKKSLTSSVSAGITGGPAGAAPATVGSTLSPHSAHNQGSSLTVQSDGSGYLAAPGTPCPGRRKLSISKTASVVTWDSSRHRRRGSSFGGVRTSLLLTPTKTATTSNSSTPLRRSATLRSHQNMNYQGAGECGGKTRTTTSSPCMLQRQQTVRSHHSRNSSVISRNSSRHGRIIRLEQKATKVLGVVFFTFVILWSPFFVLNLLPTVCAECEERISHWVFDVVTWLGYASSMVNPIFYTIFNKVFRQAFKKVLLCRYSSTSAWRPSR

[3] = test system: C. elegans; conditions: different small molecule screen; cited from earlier work
[4] = test system: Drosophila larvae; assay: Larval locomotion; assay type: in vivo, Drosophila melanogaster
[5] = test system: Drosophila larvae; assay: Solid food feeding assay; assay type: in vivo, Drosophila melanogaster
Method in brief: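 Larvae aged 0–2 h were fed 17 h at 25°C and 70% humidity on cornmeal-agar-molasses food containing 0.05% bromophenol blue plus solvent or test compound. Individual larvae were imaged, and digestive-tract optical density was measured. Values were normalized to same-day solvent-treated larvae and reported as mean ± s.e.m.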

[6] = target: T3, 5-HT7 (Drosophila melanogaster, UniProt P20905); assay: Calcium imaging of receptor expressed in HEK-293T cells; assay type: cell-based; conditions: 100 μM metitepine; stated for all 5-HT receptors
T3 sequence (P20905 1-564): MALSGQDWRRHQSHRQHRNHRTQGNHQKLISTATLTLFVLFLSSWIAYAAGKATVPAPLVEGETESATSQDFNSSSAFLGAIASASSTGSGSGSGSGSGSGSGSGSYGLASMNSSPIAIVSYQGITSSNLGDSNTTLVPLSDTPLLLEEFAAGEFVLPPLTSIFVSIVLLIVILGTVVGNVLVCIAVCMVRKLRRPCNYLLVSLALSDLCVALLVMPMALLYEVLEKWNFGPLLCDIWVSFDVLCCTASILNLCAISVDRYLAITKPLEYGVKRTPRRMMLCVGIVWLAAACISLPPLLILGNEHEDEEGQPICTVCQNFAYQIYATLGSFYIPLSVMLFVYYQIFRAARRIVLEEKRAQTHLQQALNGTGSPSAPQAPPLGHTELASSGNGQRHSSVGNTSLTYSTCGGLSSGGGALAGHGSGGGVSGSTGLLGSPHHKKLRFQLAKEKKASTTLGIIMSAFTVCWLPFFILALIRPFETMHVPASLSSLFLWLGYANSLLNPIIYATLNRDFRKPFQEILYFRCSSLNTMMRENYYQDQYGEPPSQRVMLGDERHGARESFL

[7] = target: T4, 5-HT2A (Drosophila melanogaster, UniProt Q9VN38); assay: as above; assay type: cell-based; conditions: 100 μM metitepine; stated for all 5-HT receptors
T4 sequence (Q9VN38 1-868): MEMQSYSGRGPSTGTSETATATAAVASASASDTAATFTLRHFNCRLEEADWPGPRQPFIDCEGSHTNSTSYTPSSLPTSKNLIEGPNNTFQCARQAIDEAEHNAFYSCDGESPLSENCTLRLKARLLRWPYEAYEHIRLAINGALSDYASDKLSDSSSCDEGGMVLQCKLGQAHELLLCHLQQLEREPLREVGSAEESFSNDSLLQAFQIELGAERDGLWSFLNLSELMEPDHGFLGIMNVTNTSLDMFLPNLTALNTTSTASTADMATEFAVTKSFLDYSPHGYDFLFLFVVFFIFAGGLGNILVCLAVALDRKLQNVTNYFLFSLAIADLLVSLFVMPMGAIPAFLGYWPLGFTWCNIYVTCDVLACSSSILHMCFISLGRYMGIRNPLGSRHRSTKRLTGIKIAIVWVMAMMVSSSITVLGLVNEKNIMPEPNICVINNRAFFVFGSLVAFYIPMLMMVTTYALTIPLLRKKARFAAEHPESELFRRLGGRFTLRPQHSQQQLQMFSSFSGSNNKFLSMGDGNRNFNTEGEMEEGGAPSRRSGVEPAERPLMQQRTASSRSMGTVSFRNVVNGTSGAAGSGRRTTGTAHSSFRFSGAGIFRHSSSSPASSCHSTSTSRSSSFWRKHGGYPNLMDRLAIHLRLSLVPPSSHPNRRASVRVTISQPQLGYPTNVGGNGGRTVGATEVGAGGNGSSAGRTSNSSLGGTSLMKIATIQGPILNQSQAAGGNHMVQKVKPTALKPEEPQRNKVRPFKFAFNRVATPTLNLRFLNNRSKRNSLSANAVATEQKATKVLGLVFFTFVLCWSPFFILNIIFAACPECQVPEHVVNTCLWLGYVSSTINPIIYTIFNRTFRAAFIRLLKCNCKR

[8] = test system: HEK-293T cells; assay: ATP control after metitepine treatment; assay type: cell-based; conditions: 100 μM metitepine; ATP activated all cells afterwards
[9] = target: T5, 5-HT1A (Drosophila melanogaster, UniProt P28285); assay: Calcium imaging of receptor expressed in HEK-293T cells; assay type: cell-based; conditions: 100 μM metitepine; stated for all 5-HT receptors
T5 sequence (P28285 1-834): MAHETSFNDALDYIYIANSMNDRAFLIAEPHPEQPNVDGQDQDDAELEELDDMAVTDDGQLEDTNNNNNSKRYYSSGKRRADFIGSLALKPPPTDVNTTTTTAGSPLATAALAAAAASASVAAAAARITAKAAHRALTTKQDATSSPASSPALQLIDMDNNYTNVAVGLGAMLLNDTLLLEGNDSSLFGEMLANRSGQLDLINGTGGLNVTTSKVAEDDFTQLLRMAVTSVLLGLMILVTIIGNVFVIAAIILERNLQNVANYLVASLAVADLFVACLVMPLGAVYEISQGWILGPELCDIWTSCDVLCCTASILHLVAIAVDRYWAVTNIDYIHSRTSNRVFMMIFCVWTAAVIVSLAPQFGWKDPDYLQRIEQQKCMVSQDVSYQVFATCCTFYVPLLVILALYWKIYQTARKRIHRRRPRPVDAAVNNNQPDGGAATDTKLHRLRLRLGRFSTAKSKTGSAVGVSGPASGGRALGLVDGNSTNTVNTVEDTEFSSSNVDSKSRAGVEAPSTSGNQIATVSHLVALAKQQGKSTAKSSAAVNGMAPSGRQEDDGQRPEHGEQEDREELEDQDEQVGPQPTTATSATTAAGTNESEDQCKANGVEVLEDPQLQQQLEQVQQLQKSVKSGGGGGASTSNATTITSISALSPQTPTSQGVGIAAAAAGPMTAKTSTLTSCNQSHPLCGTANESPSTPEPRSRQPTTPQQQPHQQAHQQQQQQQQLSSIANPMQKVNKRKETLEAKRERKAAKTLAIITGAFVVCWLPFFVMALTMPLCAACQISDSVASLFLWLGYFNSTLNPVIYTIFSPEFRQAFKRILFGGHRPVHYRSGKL

[10] = test system: Drosophila first instar larvae; assay: Liquid food feeding assay; assay type: in vivo, Drosophila melanogaster; conditions: for dose-response verification: 14 secondary screen hits chosen for dose-response curve

Row | larval locomotion ([4]; at concentrations as low as 10 μM, data not shown) | SMILES | IC50 [1] | responses to 5-HT in presence of drug ([1]; 100 μM metitepine, stated for all 5-HT receptors) | responses to 5-HT in presence of drug [2] | lifespan [3] | crawling speed ([4]; 100 μM in solid food, 17 hours, agar surface) | solid food accumulation in digestive tract ([5]; cornmeal-agar-molasses diet with bromophenol blue, 100 μM (Fig. 3a)) | threshold efficacy dose ([5]; solid food with bromophenol blue, optical density of gut) | responses to 5-HT in presence of drug [6] | responses to 5-HT in presence of drug [7] | cell survival after treatment [8] | responses to 5-HT in presence of drug [9] | food accumulation immediately after exposure ([10]; 0-h recovery) | dose-response verification [10] | anorectic effect 4 hours after treatment ([10]; 4 h recovery) | food intake 24 hours after treatment ([10]; 24 h recovery, rebound from drug-induced fasting) | threshold concentration for efficacy ([10]; liquid food with fluorescein, increasing effects at 50 and 100 μM) | duration of anorectic effect after treatment ([10]; recovery time course after metitepine treatment) | feeding in pilot screen ([10]; pilot screen, tested individually at 20 μg/ml, data not shown)
1 |  | CSc1ccc2c(c1)C(N1CCN(C)CC1)Cc1ccccc1S2 (centres unmarked) [Metitepine] | 58 µM | dramatically suppressed or completely abolished | dramatically suppressed or completely abolished | extends lifespan | crawled at the same speed as solvent treated controls | accumulated less solid food | 50 µM | dramatically suppressed or completely abolished | dramatically suppressed or completely abolished | did not kill the cells | dramatically suppressed or completely abolished | reduced food accumulation | showed reliable dose-dependent responses | not evident | ate significantly more | 10 µM | 2 h | 
2 | dramatically reduced larval locomotion | COC(=O)[C@H]1[C@H]2C[C@@H]3c4[nH]c5cc(OC)ccc5c4CCN3C[C@H]2C[C@@H](OC(=O)c2cc(OC)c(OC)c(OC)c2)[C@@H]1OC [Reserpine] |  |  |  |  |  |  |  |  |  |  |  |  | showed reliable dose-dependent responses |  |  |  |  | 
3 |  | C[C@@H]1C[C@@H]([C@H](O)CC2CC(=O)NC(=O)C2)C(=O)[C@@H](C)C1 [cycloheximide] |  |  |  |  |  |  |  |  |  |  |  |  |  |  |  |  |  | inhibited feeding
